Experimental data: ChEMBL document CHEMBL4414577, “Discovery of Pyrrolo[2,3-b]pyridine (1,7-Dideazapurine) Nucleoside Analogues as Anti-Trypanosoma cruzi Agents” (J Med Chem, 2019)
Calls of active or inactive are those of the source. The rule behind the calls is not given here.

Key:
[1] = Drug metabolism in mouse liver microsomes assessed as CYP450-mediated metabolism by measuring parent compound remaining at 5 uM measured immediately in presence of NADPH by UPLC-MS analysis; assay type: ADME; conditions: read-out: Stability
How it was run: (§1)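 Compound incubated with male mouse, rat, dog or pooled human S9 fractions, with NADPH (phase I) or […], sampled at 0, 15, 30 and 60 min. Read-out is percent parent remaining. Two independent experiments of two biological replicates; diclofenac and fluconazole used as assay controls.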

[2] = Drug metabolism in rat liver microsomes assessed as UGT-mediated metabolism by measuring compound remaining at 5 uM measured immediately in presence of UDPGA by UPLC-MS analysis; assay type: ADME; conditions: read-out: Stability; how it was run: as §1
[3] = Drug metabolism in rat liver microsomes assessed as UGT-mediated metabolism by measuring compound remaining at 5 uM incubated for 60 mins in presence of UDPGA by UPLC-MS analysis; assay type: ADME; conditions: read-out: Stability; how it was run: as §1
[4] = Drug metabolism in dog liver microsomes assessed as UGT-mediated metabolism by measuring compound remaining at 5 uM measured immediately in presence of UDPGA by UPLC-MS analysis; assay type: ADME, Canis lupus familiaris; conditions: read-out: Stability; how it was run: as §1
[5] = Drug metabolism in dog liver microsomes assessed as UGT-mediated metabolism by measuring compound remaining at 5 uM incubated for 30 mins in presence of UDPGA by UPLC-MS analysis; assay type: ADME, Canis lupus familiaris; conditions: read-out: Stability; how it was run: as §1
[6] = biological target: Cytochrome P450 (Homo sapiens, UniProt P04798+P05177+P05181+P08684+P10632+P10635+P11509+P11712+P13584+P20813+P20815+P20853+P24462+P24903+P33260+P33261+P51589+P78329+P98187+Q02928+Q08477+Q16678+Q16696+Q5TCH4+Q6VVX0+Q7Z449+Q8TAV3+Q96SQ9+Q9HB55); test: Drug metabolism in human liver S9 fraction assessed as CYP450-mediated metabolism by measuring parent compound remaining at 5 uM measured immediately in presence of NADPH by UPLC-MS analysis; assay type: ADME, subcellular; conditions: read-out: Stability; how it was run: as §1
[7] = biological target: UDP-glucuronosyltransferases (UGTs) (Homo sapiens, UniProt O60656+O75310+O75795+P06133+P0DTE4+P0DTE5+P16662+P19224+P22309+P22310+P35503+P35504+P36537+P54855+Q6UWM9+Q9BY64+Q9HAW7+Q9HAW8+Q9HAW9); test: Drug metabolism in human liver S9 fraction assessed as UGT-mediated metabolism by measuring compound remaining at 5 uM incubated for 15 mins in presence of UDPGA by UPLC-MS analysis; assay type: ADME, subcellular; conditions: read-out: Stability; how it was run: as §1
[8] = test system: Trypanosoma cruzi; test: In vivo antitrypanosomal activity against Trypanosoma cruzi Y trypomastigotes infected in Swiss mouse assessed as reduction in parasitemia at 25 mg/kg, po administered twice daily via gavage for 5 days starting from 5 days post-infection and measured up to 30 days post-infection by light microscopic method relative to control; assay type: functional; parameters: scale not given: the % may be the effect or the level left
How it was run: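 Male Swiss Webster mice (18-20 g, six per group) were infected i.p. with 10⁴ Y-strain bloodstream trypomastigotes. Treatment began at 5 dpi, only in mice with detectable parasitemia. Dosing was 25 mg/kg b.i.d. by oral gavage for 5 days, using a 2.0 mg/mL formulation in 10% EtOH, 0.1 M citrate pH 3.02. Parasites in 5 μL tail-vein blood were counted microscopically up to 30 dpi, against vehicle-treated infected mice.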

[9] = test system: Trypanosoma cruzi; test: In vivo antitrypanosomal activity against Trypanosoma cruzi Y trypomastigotes infected in Swiss mouse assessed as mouse survival at 25 mg/kg, po administered twice daily for 5 days with 2 days interval for 3 cycles and measured […]; assay type: functional, organism-based
How it was run: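 Male Swiss Webster mice infected i.p. with 10⁴ Y-strain bloodstream trypomastigotes; six per group. Oral gavage from 5 dpi for 15 days (three 5-day rounds, 2 days off): test compound 25 mg/kg b.i.d., benznidazole 100 mg/kg s.i.d. Parasites counted in 5 μL tail blood to 30 dpi; mortality followed to 53 dpi.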

[10] = test system: L929; test: Cytotoxicity against mouse L929 cells assessed as reduction in cell viability; assay type: cell-based

With `Nc1ccnc2c1c(I)cn2[C@@H]1O[C@H](CO)[C@@H](O)[C@H]1O` the remaining at 0 min, 5 µM [1] was 100%, the remaining at 0 min, 5 µM [2] was 100% and the remaining at 1 h, 5 µM [3] was 94%. For the same compound, the remaining at 0 min, 5 µM [4] was 100%, the remaining at 0.5 h, 5 µM [5] was 94% and the remaining at 0 min, 5 µM [6] was 100%. For the same compound, the remaining at 0.25 h, 5 µM [7] was 99%, the Activity [8] was 100% and the Activity [9] was “inactive”. The EC50 [10] was > 200 µM.
